According to ChEMBL document CHEMBL1140118, “Design, synthesis, and structure-activity relationships of novel insulin receptor tyrosine kinase activators” (J Med Chem, 2008):
Active and inactive are the calls of the source. The rule behind the calls is not given here.

Columns and labels:
Insulin receptor = Insulin receptor (Mus musculus, UniProt P15208); experiment: Activation of insulin receptor tyrosine kinase in mouse 3T3-L1 cells assessed as increase in 2-deoxy-D-[14C]glucose transport in presence of insulin; type: cell-based
Insulin receptor, sequence (P15208 28-748 limits assumed): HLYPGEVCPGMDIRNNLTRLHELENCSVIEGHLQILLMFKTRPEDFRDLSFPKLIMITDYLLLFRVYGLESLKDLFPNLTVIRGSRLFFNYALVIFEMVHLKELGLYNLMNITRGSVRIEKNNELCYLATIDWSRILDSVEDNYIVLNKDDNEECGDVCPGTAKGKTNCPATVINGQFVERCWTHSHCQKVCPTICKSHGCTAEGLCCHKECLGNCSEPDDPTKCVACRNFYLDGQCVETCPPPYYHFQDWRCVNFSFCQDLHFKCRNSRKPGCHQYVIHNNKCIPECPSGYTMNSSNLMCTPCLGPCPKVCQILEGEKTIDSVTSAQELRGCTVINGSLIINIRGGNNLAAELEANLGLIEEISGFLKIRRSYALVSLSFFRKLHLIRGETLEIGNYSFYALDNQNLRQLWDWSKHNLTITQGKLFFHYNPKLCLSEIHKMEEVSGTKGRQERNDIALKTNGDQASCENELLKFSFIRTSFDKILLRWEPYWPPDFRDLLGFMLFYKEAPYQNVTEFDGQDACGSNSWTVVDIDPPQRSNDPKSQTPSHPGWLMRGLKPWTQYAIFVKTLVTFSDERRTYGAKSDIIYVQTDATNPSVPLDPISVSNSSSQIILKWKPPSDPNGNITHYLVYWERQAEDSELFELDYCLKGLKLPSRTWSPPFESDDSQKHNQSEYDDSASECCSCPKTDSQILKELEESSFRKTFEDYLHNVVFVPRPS
Insulin receptor, sequence (P15208 753-1372 limits assumed): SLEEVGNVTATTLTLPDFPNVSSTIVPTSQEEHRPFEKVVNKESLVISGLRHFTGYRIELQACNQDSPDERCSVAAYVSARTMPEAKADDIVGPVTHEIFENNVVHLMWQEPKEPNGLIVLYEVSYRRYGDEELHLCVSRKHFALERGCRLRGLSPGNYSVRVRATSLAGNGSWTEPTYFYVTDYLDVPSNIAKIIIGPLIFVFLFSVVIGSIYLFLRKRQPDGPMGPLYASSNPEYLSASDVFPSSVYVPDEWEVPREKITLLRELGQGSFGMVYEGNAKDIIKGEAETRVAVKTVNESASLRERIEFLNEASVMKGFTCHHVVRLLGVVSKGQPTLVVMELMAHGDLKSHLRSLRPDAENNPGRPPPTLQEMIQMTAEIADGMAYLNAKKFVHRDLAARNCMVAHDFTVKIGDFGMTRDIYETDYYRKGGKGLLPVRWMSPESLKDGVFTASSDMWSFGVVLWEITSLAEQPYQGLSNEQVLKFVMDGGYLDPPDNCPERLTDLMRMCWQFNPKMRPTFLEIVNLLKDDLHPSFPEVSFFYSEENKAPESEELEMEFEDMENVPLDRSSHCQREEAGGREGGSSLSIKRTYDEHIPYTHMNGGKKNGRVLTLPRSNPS
How it was run: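 Differentiated, 16 h serum-starved 3T3-L1 adipocytes were exposed to compound plus 5.6 nM insulin (submaximal) for 30 min at 37 °C. They were then pulsed 30 min with 0.5 µCi/mL 2-deoxy-D-[14C]glucose and lysate counts were read. Four concentrations were tested in triplicate. EC50 came from nonlinear regression of untransformed data, given as mean ± SEM when n ≥ 3.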

[1] = target: Insulin receptor (Mus musculus) (UniProt P15208); experiment: Activation of insulin receptor tyrosine kinase in mouse 3T3-L1 cells assessed as increase in 2-deoxy-D-[14C]glucose transport in absence of insulin; type: cell-based
Insulin receptor (Mus musculus), sequence (P15208 28-748 limits assumed): as the sequence (P15208 28-748 limits assumed) above
Insulin receptor (Mus musculus), sequence (P15208 753-1372 limits assumed): as the sequence (P15208 753-1372 limits assumed) above
How it was run: (§1)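 Differentiated 3T3-L1 adipocytes (induced 72 h with dexamethasone, IBMX and insulin, then 48 h with insulin, then 4 days in normal medium) were serum-starved 16 h in 0.1% BSA. Compound was added without insulin for 30 min at 37 °C. Uptake of 0.5 µCi/mL 2-deoxy-D-[14C]glucose over 30 min was read by scintillation counting of lysates after a cold PBS rinse.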

[2] = target: Insulin receptor (Homo sapiens) (UniProt P06213); experiment: Effect on autophosphorylation of human insulin receptor cytoplasmic kinase domain
Insulin receptor (Homo sapiens), sequence (P06213 28-758 limits assumed): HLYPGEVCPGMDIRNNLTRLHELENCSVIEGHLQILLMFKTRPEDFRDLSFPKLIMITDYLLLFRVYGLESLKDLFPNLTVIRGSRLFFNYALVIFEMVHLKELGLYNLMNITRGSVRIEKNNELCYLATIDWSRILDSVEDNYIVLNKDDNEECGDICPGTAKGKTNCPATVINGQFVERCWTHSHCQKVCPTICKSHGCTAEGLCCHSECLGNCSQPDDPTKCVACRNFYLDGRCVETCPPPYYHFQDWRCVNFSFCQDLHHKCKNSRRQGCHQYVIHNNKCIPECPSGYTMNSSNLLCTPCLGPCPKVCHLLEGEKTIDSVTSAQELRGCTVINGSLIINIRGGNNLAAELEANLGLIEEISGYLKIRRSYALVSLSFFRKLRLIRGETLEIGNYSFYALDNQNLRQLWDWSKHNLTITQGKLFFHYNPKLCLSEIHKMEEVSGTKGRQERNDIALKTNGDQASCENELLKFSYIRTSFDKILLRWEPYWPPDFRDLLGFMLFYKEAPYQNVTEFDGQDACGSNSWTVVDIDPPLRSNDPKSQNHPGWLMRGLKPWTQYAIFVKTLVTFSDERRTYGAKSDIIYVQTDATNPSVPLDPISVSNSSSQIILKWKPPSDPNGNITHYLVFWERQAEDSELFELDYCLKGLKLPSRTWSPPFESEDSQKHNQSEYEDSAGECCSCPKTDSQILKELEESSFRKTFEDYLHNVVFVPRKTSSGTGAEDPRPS
Insulin receptor (Homo sapiens), sequence (P06213 763-1382 limits assumed): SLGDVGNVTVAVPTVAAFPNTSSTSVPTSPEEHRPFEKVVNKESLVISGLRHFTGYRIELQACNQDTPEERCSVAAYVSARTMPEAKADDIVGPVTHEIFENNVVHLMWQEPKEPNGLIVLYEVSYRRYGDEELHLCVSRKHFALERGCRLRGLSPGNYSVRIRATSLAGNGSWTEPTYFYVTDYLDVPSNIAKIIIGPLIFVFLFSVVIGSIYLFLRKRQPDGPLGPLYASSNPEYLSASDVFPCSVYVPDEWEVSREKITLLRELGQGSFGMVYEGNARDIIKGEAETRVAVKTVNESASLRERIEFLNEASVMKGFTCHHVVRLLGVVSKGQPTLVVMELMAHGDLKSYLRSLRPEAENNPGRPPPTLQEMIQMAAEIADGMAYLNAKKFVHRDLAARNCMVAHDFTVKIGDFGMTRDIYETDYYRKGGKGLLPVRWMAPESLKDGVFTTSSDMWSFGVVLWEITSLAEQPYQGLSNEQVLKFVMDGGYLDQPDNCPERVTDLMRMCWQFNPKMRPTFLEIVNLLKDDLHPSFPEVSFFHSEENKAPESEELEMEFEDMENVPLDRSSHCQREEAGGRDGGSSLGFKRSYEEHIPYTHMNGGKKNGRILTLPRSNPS
How it was run: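 Recombinant human IR cytoplasmic domain (200 ng) in 50 mM Tris pH 7.4 with 2 mM MnCl2, 10 mM MgCl2, 50 µM ATP and [γ-32P]ATP (10 µCi) was incubated with varied compound concentrations for 10 min at 25 °C. Incorporated label was measured by scintillation counting, either of excised SDS-PAGE bands or of TCA precipitates washed with phosphoric acid.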

[3] = target: Insulin receptor (Homo sapiens) (UniProt P06213); experiment: Activation of human insulin receptor overexpressed in mouse 3T3-HIR cells assessed as increase in phosphotyrosine at >=18 uM in absence of insulin; type: cell-based
3T3-L1 [4] = experiment: Increase in glucose transport in mouse 3T3-L1 cells at 30 uM in absence of insulin; type: functional; how it was run: as §1
3T3-L1 [5] = experiment: Increase in insulin-stimulated glucose transport in mouse 3T3-L1 cells at >=30 uM in presence of insulin; type: functional, cell-based
3T3-L1 [6] = experiment: Increase in GLUT4 content in mouse 3T3-L1 cell plasma membrane at 56 uM in presence of insulin; type: functional
Rattus norvegicus [7] = experiment: Reduction in blood glucose level in streptozotocin-induced hypoinsulinemic CD rat at 50 mg/kg, ip after 30 mins after glucose loading by oral glucose tolerance test; type: functional; set-up: scale not given: the % may be the effect or the level left
How it was run: (§2)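 Male CD IGS rats (250-300 g) received streptozotocin 60 mg/kg ip and were enrolled if fed glucose was ≥250 mg/dL. On day 4 post-STZ they were fasted overnight and randomized on baseline glucose (n = 12/group). They got compound or PBS, then a 50% dextrose load by gavage (4 mL/kg). Tail blood glucose was read by glucometer, and groups were compared by unpaired t test.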

Rattus norvegicus [8] = experiment: Reduction in blood glucose level in streptozotocin-induced hypoinsulinemic CD rat at 1000 mg/kg, po after 30 mins after glucose loading by oral glucose tolerance test; type: functional; set-up: scale not given: the % may be the effect or the level left; how it was run: as §2
3T3-L1 [9] = experiment: Increase in glucose transport in mouse 3T3-L1 cells at 50 uM in absence of insulin; type: functional; how it was run: as §1
[10] = target: Insulin receptor (Homo sapiens) (UniProt P06213); experiment: Activation of human insulin receptor overexpressed in mouse 3T3-HIR cells assessed as increase in phosphotyrosine at 3 uM in presence of insulin; type: cell-based

Row | Compound | EC50 (Insulin receptor) [µM] | other results
1 | CN(C(=O)N(C)c1ccc2ccc(S(=O)(=O)Nc3ccc(Cl)c(C(=O)O)c3)cc2c1)c1ccc2ccc(S(=O)(=O)Nc3ccc(Cl)c(C(=O)O)c3)cc2c1 | > 200 | –
2 | CNC(=Nc1ccc2ccc(S(=O)(=O)Nc3ccc(Cl)c(C(=O)O)c3)cc2c1)Nc1ccc2ccc(S(=O)(=O)Nc3ccc(Cl)c(C(=O)O)c3)cc2c1 | > 200 | –
3 | CC(=O)N(CCN(C(C)=O)c1ccc2ccc(S(=O)(=O)Nc3ccc(Cl)c(C(=O)O)c3)cc2c1)c1ccc2ccc(S(=O)(=O)Nc3ccc(Cl)c(C(=O)O)c3)cc2c1 | > 200 | –
4 | O=C(Nc1ccc2ccc(S(=O)(=O)Nc3ccc(Cl)c(C(=O)O)c3)cc2c1)Nc1ccc2ccc(S(=O)(=O)Nc3ccc(Cl)c(C(=O)O)c3)cc2c1 | 16 | –
5 | O=C(Nc1ccc2ccc(C(=O)Nc3cccc(S(=O)(=O)O)c3)cc2c1)Nc1ccc2ccc(C(=O)Nc3cccc(S(=O)(=O)O)c3)cc2c1 | > 200 | –
6 | O=C(Nc1ccc2c(O)cc(S(=O)(=O)Nc3cccc(C(F)(F)F)c3)cc2c1)Nc1ccc2c(O)cc(S(=O)(=O)Nc3cccc(C(F)(F)F)c3)cc2c1 | > 200 | –
7 | O=C(Nc1ccc2ccc(S(=O)(=O)Nc3cccc(C(=O)O)c3)cc2c1)Nc1ccc2ccc(S(=O)(=O)Nc3cccc(C(=O)O)c3)cc2c1 | 24 | –
8 | O=C(Nc1ccc2c(O)cc(S(=O)(=O)Nc3ccc(O)c(C(=O)O)c3)cc2c1)Nc1ccc2c(O)cc(S(=O)(=O)Nc3ccc(O)c(C(=O)O)c3)cc2c1 | 43 | –
9 | N#CN=C(Nc1ccc2ccc(S(=O)(=O)Nc3ccc(Cl)c(C(=O)O)c3)cc2c1)Nc1ccc2ccc(S(=O)(=O)Nc3ccc(Cl)c(C(=O)O)c3)cc2c1 | > 200 | –
10 | O=C(Nc1ccc2c(O)cc(S(=O)(=O)Nc3cccc(C(=O)O)c3)cc2c1)Nc1ccc2c(O)cc(S(=O)(=O)Nc3cccc(C(=O)O)c3)cc2c1 | 43 | –
11 | N#Cc1cccc(NS(=O)(=O)c2ccc3ccc(NC(=O)Nc4ccc5ccc(S(=O)(=O)Nc6cccc(C#N)c6)cc5c4)cc3c2)c1 | > 200 | –
12 | O=C(Nc1ccc2ccc(S(=O)(=O)Nc3ccccc3)cc2c1)Nc1ccc2ccc(S(=O)(=O)Nc3ccccc3)cc2c1 | > 200 | –
13 | O=C(Nc1ccc2ccc(S(=O)(=O)Nc3ccc([N+](=O)[O-])c(C(=O)O)c3)cc2c1)Nc1ccc2ccc(S(=O)(=O)Nc3ccc([N+](=O)[O-])c(C(=O)O)c3)cc2c1 | 40 | –
14 | O=C(O)Cc1cccc(NS(=O)(=O)c2cc(O)c3ccc(NC(=O)Nc4ccc5c(O)cc(S(=O)(=O)Nc6cccc(CC(=O)O)c6)cc5c4)cc3c2)c1 | > 200 | –
15 | NC(=Nc1ccc2ccc(S(=O)(=O)Nc3ccc(Cl)c(C(=O)O)c3)cc2c1)Nc1ccc2ccc(S(=O)(=O)Nc3ccc(Cl)c(C(=O)O)c3)cc2c1 | 179 | –
16 | O=C(Nc1ccc2c(O)c(/N=N/c3ccc(/N=N/c4ccc(S(=O)(=O)O)cc4)cc3S(=O)(=O)O)c(S(=O)(=O)O)cc2c1)Nc1ccc2c(O)cc(S(=O)(=O)O)c(/N=N/c3ccc(/N=N/c4ccc(S(=O)(=O)O)cc4)cc3S(=O)(=O)O)c2c1 | 90 | Activity [1]: inactive; Activity [2]: Dose-dependent effect
17 | O=C(Nc1ccc2c(O)cc(S(=O)(=O)Nc3cccc(CO)c3)cc2c1)Nc1ccc2c(O)cc(S(=O)(=O)Nc3cccc(CO)c3)cc2c1 | > 200 | –
18 | O=C(Nc1ccc2c(O)cc(S(=O)(=O)Nc3ccccc3C(=O)O)cc2c1)Nc1ccc2c(O)cc(S(=O)(=O)Nc3ccccc3C(=O)O)cc2c1 | 93 | –
19 | O=C(Nc1ccc2c(O)cc(S(=O)(=O)Nc3cccc(-c4nn[nH]n4)c3)cc2c1)Nc1ccc2c(O)cc(S(=O)(=O)Nc3cccc(-c4nn[nH]n4)c3)cc2c1 | 73 | –
20 | O=C(Nc1ccc2c(O)cc(S(=O)(=O)Nc3ccc(C(=O)O)cc3)cc2c1)Nc1ccc2c(O)cc(S(=O)(=O)Nc3ccc(C(=O)O)cc3)cc2c1 | 103 | –
21 | O=C(Nc1ccc2ccc(S(=O)(=O)Nc3cccc(-c4nn[nH]n4)c3)cc2c1)Nc1ccc2ccc(S(=O)(=O)Nc3cccc(-c4nn[nH]n4)c3)cc2c1 | 54 | –

Row | Compound | EC50 (Insulin receptor) [µM] | other results
22 | O=C(Nc1ccc2ccc(S(=O)(=O)Nc3cccc(S(=O)(=O)O)c3)cc2c1)Nc1ccc2ccc(S(=O)(=O)Nc3cccc(S(=O)(=O)O)c3)cc2c1 | 22 | –
23 | O=C(Nc1ccc2ccc(S(=O)(=O)O)cc2c1)Nc1ccc2ccc(S(=O)(=O)Nc3ccc(O)c(C(=O)O)c3)cc2c1 | > 200 | –
24 | O=C(Nc1ccc2ccc(C(=O)Nc3cccc(C(=O)O)c3)cc2c1)Nc1ccc2ccc(C(=O)Nc3cccc(C(=O)O)c3)cc2c1 | > 200 | –
25 | O=C(Nc1ccc2ccc(S(=O)(=O)Nc3cccc(O)c3)cc2c1)Nc1ccc2ccc(S(=O)(=O)Nc3cccc(O)c3)cc2c1 | > 200 | –
26 | O=C(Nc1ccc2c(O)cc(S(=O)(=O)Nc3cccc(S(=O)(=O)O)c3)cc2c1)Nc1ccc2c(O)cc(S(=O)(=O)Nc3cccc(S(=O)(=O)O)c3)cc2c1 | 26 | Activity [2]: Dose-dependent effect
27 | O=C(Nc1ccc2ccc(S(=O)(=O)O)cc2c1)Nc1ccc2ccc(S(=O)(=O)Nc3ccc(Cl)c(S(=O)(=O)O)c3)cc2c1 | > 200 | –
28 | NS(=O)(=O)c1cccc(NS(=O)(=O)c2ccc3ccc(NC(=O)Nc4ccc5ccc(S(=O)(=O)Nc6cccc(S(N)(=O)=O)c6)cc5c4)cc3c2)c1 | > 200 | –
29 | O=C(Nc1ccc2ccc(S(=O)(=O)Nc3ccc(C(=O)O)cc3)cc2c1)Nc1ccc2ccc(S(=O)(=O)Nc3ccc(C(=O)O)cc3)cc2c1 | 183 | –
30 | O=C(Nc1ccc2ccc(S(=O)(=O)Nc3ccc(O)c(C(=O)O)c3)cc2c1)Nc1ccc2ccc(S(=O)(=O)Nc3ccc(O)c(C(=O)O)c3)cc2c1 | 9 | –
31 | O=C(Nc1ccc2c(O)cc(S(=O)(=O)Nc3ccc(Cl)c(C(=O)O)c3)cc2c1)Nc1ccc2c(O)cc(S(=O)(=O)Nc3ccc(Cl)c(C(=O)O)c3)cc2c1 | 18 | –
32 | O=C(Nc1ccc2ccc(S(=O)(=O)Nc3ccc(S(=O)(=O)O)cc3)cc2c1)Nc1ccc2ccc(S(=O)(=O)Nc3ccc(S(=O)(=O)O)cc3)cc2c1 | 94 | –
33 | O=C(Nc1ccc2ccc(S(=O)(=O)Nc3cccc(C(=O)O)c3O)cc2c1)Nc1ccc2ccc(S(=O)(=O)Nc3cccc(C(=O)O)c3O)cc2c1 | 150 | –
34 | O=C(Nc1ccc2ccc(S(=O)(=O)Nc3ccccc3C(=O)O)cc2c1)Nc1ccc2ccc(S(=O)(=O)Nc3ccccc3C(=O)O)cc2c1 | 41 | –
35 | O=C(Nc1ccc2c(O)cc(S(=O)(=O)Nc3ccc(Cl)c(S(=O)(=O)[O-])c3)cc2c1)Nc1ccc2c(O)cc(S(=O)(=O)Nc3ccc(Cl)c(S(=O)(=O)[O-])c3)cc2c1.[Na+].[Na+] | 5 | Activity [3]: Active; Activity (3T3-L1 [4]): 340%; Activity (3T3-L1 [5]): Active; Activity (3T3-L1 [6]): 85%; Activity (Rattus norvegicus [7]): 25%; Activity (Rattus norvegicus [8]): 32%; Activity (3T3-L1 [9]): 875%; Activity [10]: 75%
36 | CN(c1cccc(S(=O)(=O)O)c1)S(=O)(=O)c1ccc2ccc(NC(=O)Nc3ccc4ccc(S(=O)(=O)N(C)c5cccc(S(=O)(=O)O)c5)cc4c3)cc2c1 | 91 | –
37 | O=C(Nc1ccc2c(O)cc(S(=O)(=O)Nc3cccc(C(=O)O)c3Cl)cc2c1)Nc1ccc2c(O)cc(S(=O)(=O)Nc3cccc(C(=O)O)c3Cl)cc2c1 | 121 | –
38 | O=C(O)c1cc(NS(=O)(=O)c2ccc3ccc(N4CCN(c5ccc6ccc(S(=O)(=O)Nc7ccc(Cl)c(C(=O)O)c7)cc6c5)C4=O)cc3c2)ccc1Cl | 56 | –
39 | O=C(Nc1ccc2ccc(S(=O)(=O)Nc3cccc([N+](=O)[O-])c3)cc2c1)Nc1ccc2ccc(S(=O)(=O)Nc3cccc([N+](=O)[O-])c3)cc2c1 | > 200 | –
40 | O=C(Nc1ccc2ccc(S(=O)(=O)Nc3ccc(Cl)c(S(=O)(=O)O)c3)cc2c1)Nc1ccc2ccc(S(=O)(=O)Nc3ccc(Cl)c(S(=O)(=O)O)c3)cc2c1 | 6 | –
41 | O=C(O)c1cc(NS(=O)(=O)c2ccc3ccc(NC(=S)Nc4ccc5ccc(S(=O)(=O)Nc6ccc(Cl)c(C(=O)O)c6)cc5c4)cc3c2)ccc1Cl | 162 | –
42 | O=C(O)c1cc(NS(=O)(=O)c2ccc3ccc(NCCNc4ccc5ccc(S(=O)(=O)Nc6ccc(Cl)c(C(=O)O)c6)cc5c4)cc3c2)ccc1Cl | > 200 | –
